Measured values as given in ChEMBL document CHEMBL4049451, “Exploring the Role of N6-Substituents in Potent Dual Acting 5'-C-Ethyltetrazolyladenosine Derivatives: Synthesis, Binding, Functional Assays, and Antinociceptive Effects in Mice ∇” (J Med Chem, 2017).
Calls of active or inactive are those of the source. The rule behind the calls is not given here.

What was measured:
Mus musculus [1] = test: Antinociceptive activity in formalin induced nociceptive mouse model assessed as reduction in nociceptive behavior at 0.5 mg/kg, ip administered 10 mins prior to formalin induction measured up to 7 mins; format: functional, organism-based
How it was run: (§1)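 Mice, randomized, n = 8–10 per group; ip compound or vehicle (10% DMSO in 0.9% NaCl) 10 min before formalin (1.25% in saline, 30 μL) into dorsal hind paw. Lifting, licking, shaking, flinching timed every 5 min for 60 min; phase 1 0–7 min, phase 2 15–60 min; mean ± SEM.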

Mus musculus [2] = test: Antinociceptive activity in formalin induced nociceptive mouse model assessed as reduction in nociceptive behavior at 0.5 mg/kg, ip administered 10 mins prior to formalin induction measured for 15 to 60 mins; format: functional, organism-based; how it was run: as §1
Adenosine receptor A3 [3] = molecular target: T1, Adenosine receptor A3 (Rattus norvegicus, UniProt P28647); test: Displacement of [3H]NECA from recombinant rat adenosine A3 receptor expressed in CHO cell membranes after 3 hrs by microbeta scintillation counting
T1 sequence (P28647 whole entry): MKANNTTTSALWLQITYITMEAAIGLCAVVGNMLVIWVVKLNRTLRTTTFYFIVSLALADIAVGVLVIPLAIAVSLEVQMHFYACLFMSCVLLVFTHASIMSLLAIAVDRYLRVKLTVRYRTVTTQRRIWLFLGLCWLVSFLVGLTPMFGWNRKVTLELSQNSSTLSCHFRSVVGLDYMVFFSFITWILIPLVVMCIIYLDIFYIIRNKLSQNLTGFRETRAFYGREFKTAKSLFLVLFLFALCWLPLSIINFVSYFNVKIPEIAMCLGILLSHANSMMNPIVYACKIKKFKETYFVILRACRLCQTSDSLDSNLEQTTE
How it was run: (§2)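 CHO membranes with stable human A1, A2A, A3 or rat A3 (1000g then 100 000g spin, stored -80 °C). Competition: hA1 1 nM [3H]CCPA, nonspecific with 1 mM theophylline; hA2A 10 nM [3H]NECA; hA3 1 nM [3H]HEMADO; rA3 30 nM [3H]NECA; latter three nonspecific with 100 μM R-PIA.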

[4] = Selectivity ratio of Ki for recombinant rat adenosine A3 receptor expressed in CHO cell membranes to Ki for recombinant human adenosine A3 receptor expressed in CHO cell membranes; format: cell-based; how it was run: as §2
Adenosine receptor A1 [5] = molecular target: T2, Adenosine receptor A1 (Homo sapiens, UniProt P30542); test: Agonist activity at recombinant human adenosine A1 receptor expressed in CHO cell membranes assessed as inhibition of forskolin-stimulated adenylyl cyclase activity after 10 mins in presence of [alpha-32P]ATP; format: functional, cell-based
T2 sequence (P30542 whole entry): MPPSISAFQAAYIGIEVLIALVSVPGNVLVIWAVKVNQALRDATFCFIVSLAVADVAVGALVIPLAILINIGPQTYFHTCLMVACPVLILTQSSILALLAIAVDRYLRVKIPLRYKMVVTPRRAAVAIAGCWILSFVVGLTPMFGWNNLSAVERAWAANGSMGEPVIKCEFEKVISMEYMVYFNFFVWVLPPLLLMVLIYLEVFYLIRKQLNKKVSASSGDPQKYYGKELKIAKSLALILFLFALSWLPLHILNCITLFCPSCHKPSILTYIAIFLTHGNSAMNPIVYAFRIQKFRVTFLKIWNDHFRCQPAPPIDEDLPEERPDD
How it was run: (§3)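 hA1 in CHO cell membranes (single high-speed spin, resuspended in 50 mM Tris/HCl pH 7.4, used immediately); agonist inhibition of forskolin-stimulated adenylyl cyclase; efficacy relative to CCPA as reference full agonist (100%). Geometric means with 95% confidence intervals, n = 3.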

Adenosine receptor A1 [6] = molecular target: T2, Adenosine receptor A1; test: Displacement of [3H]CCPA from recombinant human adenosine A1 receptor expressed in CHO cell membranes after 3 hrs by microbeta scintillation counting; how it was run: as §2
Adenosine receptor A2a [7] = molecular target: T3, Adenosine receptor A2a (Homo sapiens, UniProt P29274); test: Displacement of [3H]NECA from recombinant human adenosine A2A receptor expressed in CHO cell membranes after 3 hrs by microbeta scintillation counting; how it was run: as §2
T3 sequence (P29274 whole entry): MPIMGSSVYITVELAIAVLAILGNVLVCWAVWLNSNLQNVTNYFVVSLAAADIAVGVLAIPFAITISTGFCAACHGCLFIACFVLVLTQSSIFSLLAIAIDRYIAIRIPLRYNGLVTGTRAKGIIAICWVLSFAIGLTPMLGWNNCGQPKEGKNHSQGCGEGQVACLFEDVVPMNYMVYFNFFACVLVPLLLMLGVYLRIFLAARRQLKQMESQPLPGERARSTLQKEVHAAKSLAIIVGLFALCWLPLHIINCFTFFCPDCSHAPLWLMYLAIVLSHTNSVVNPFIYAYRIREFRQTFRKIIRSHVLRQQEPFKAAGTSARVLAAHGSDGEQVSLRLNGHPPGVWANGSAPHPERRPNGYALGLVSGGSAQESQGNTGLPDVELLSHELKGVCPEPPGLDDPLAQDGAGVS

Adenosine receptor A3 [8] = molecular target: T4, Adenosine receptor A3 (Homo sapiens, UniProt P0DMS8); test: Displacement of [3H]HEMADO from recombinant human adenosine […] receptor expressed in CHO cell membranes after 3 hrs by microbeta scintillation counting; how it was run: as §2
T4 sequence (P0DMS8 whole entry): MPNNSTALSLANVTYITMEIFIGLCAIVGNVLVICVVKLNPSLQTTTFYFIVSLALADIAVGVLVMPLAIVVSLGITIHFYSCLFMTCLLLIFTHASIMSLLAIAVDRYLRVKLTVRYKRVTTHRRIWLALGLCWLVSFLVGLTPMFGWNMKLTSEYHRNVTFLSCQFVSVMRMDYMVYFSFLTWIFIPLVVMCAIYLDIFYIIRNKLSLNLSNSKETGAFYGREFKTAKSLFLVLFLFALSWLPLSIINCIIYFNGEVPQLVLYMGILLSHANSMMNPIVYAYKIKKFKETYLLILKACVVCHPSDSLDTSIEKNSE

Adenosine receptor A2a [9] = molecular target: T3, Adenosine receptor A2a; test: Agonist activity at recombinant human adenosine A2A receptor expressed in CHO cell membranes assessed as stimulation of adenylyl cyclase activity by [alpha-32P]ATP assay; format: functional, cell-based
How it was run: (§4)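 hA2A or hA2B in CHO cell membranes (one high-speed spin, pellet in 50 mM Tris/HCl pH 7.4, used immediately); agonist stimulation of adenylyl cyclase gives EC50; partial agonism judged as efficacy against 100 μM NECA as full agonist. Geometric means, 95% confidence intervals, n = 3.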

Adenosine receptor A2b = molecular target: T5, Adenosine receptor A2b (Homo sapiens, UniProt P29275); test: Agonist activity at recombinant human adenosine A2B receptor expressed in CHO cell membranes assessed as stimulation of adenylyl cyclase activity by [alpha-32P]ATP assay; format: functional, cell-based; how it was run: as §4
T5 sequence (P29275 whole entry): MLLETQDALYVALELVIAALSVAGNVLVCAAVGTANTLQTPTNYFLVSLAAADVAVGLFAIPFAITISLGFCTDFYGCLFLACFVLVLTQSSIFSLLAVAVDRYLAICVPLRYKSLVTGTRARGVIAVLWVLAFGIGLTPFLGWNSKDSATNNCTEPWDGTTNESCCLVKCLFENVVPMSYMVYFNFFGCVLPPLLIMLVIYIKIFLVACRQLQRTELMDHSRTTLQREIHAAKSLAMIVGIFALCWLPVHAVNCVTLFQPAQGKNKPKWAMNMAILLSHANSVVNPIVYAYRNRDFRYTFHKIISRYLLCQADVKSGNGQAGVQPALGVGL

[10] = molecular target: T6, Adenosine receptor A2b (Homo sapiens) (UniProt P29275); test: Partial agonist activity at recombinant human adenosine A2B receptor expressed in CHO cell membranes assessed as stimulation of adenylyl cyclase activity by [alpha-32P]ATP assay relative to NECA; format: functional, cell-based; how it was run: as §4
T6 sequence (whole entry): T5 sequence (P29275 whole entry)

Adenosine receptor A3 [11] = molecular target: T4, Adenosine receptor A3; test: Antagonist activity at recombinant human adenosine A3 receptor expressed in CHO cell membranes assessed as reversal of NECA-mediated inhibition of adenylyl cyclase activity after 10 mins by [alpha-32P]ATP assay; format: functional, cell-based
[12] = molecular target: T7, Adenosine receptor A1 (Homo sapiens) (UniProt P30542); test: Agonist activity at recombinant human adenosine A1 receptor expressed in CHO cell membranes assessed as inhibition of forskolin-stimulated adenylyl cyclase activity after 10 mins relative to CCPA; format: functional, cell-based; how it was run: as §3
T7 sequence (whole entry): T2 sequence (P30542 whole entry)

Adenosine receptor A2a [13] = molecular target: T3, Adenosine receptor A2a; test: Agonist activity at recombinant human adenosine A2A receptor expressed in CHO cell membranes assessed as stimulation of adenylyl cyclase activity relative to NECA; format: functional, cell-based; how it was run: as §4
Homo sapiens [14] = organism: Homo sapiens; test: Selectivity ratio of Ki for recombinant human adenosine A2A receptor expressed in CHO cell membranes to Ki for recombinant human adenosine A1 receptor expressed in CHO cell membranes; format: cell-based; how it was run: as §2
Homo sapiens [15] = organism: Homo sapiens; test: Selectivity ratio of Ki for recombinant human adenosine A2A receptor expressed in CHO cell membranes to Ki for recombinant human adenosine A3 receptor expressed in CHO cell membranes; format: cell-based; how it was run: as §2
[16] = molecular target: Adenosine receptors; A1 & A3 (Homo sapiens) (UniProt P30542+P0DMS8); test: Selectivity ratio of Ki for recombinant human adenosine A3 receptor expressed in CHO cell membranes to Ki for recombinant human adenosine A1 receptor expressed in CHO cell membranes; format: cell-based; how it was run: as §2
Mus musculus [17] = test: Antinociceptive activity in formalin induced nociceptive mouse model at 1 mg/kg, ip administered 10 mins prior to formalin induction measured up to 60 mins; format: functional, organism-based; how it was run: as §1
[18] = Lipophilicity, log P of the compound; format: physicochemical; settings: octanol/water
Mus musculus [19] = test: Antinociceptive activity in formalin induced nociceptive mouse model assessed as reduction in late nociceptive behavior at 0.5 mg/kg, ip administered 10 mins prior to formalin induction measured for 15 to 60 mins in presence of adenosine A3 receptor antagonist MRS1334; format: functional, organism-based; how it was run: as §1
Mus musculus [20] = test: Antinociceptive activity in formalin induced nociceptive mouse model assessed as inhibition of nociceptive behavior at 0.3 mg/kg, ip administered 10 mins prior to formalin induction measured for 15 to 60 mins in presence of adenosine A3 agonist 2Cl-IBMECA; format: functional, organism-based; how it was run: as §1
Mus musculus [21] = test: Antinociceptive activity in formalin induced nociceptive mouse model assessed as reduction in nociceptive behavior at 0.3 mg/kg, ip administered 10 mins prior to formalin induction measured up to 7 mins in presence of adenosine A3 agonist 2Cl-IBMECA; format: functional, organism-based; how it was run: as §1
[22] = molecular target: T6, Adenosine receptor A2b (Homo sapiens); test: Agonist activity at recombinant human adenosine A2B receptor expressed in CHO cell membranes assessed as stimulation of adenylyl cyclase activity relative to NECA; format: functional, cell-based; how it was run: as §4

Structure (SMILES) | Ki (Adenosine receptor A3 [3]) [nM] | EC50 (Adenosine receptor A1 [5]) [nM] | Ki (Adenosine receptor A1 [6]) [nM] | Ki (Adenosine receptor A2a [7]) [nM] | Ki (Adenosine receptor A3 [8]) [nM] | EC50 (Adenosine receptor A2a [9]) [nM] | EC50 (Adenosine receptor A2b) [nM] | EC50 (Adenosine receptor A3 [11]) [nM] | Efficacy [12] [%] | Efficacy (Adenosine receptor A2a [13]) [%] | Ratio Ki [16] | Ratio Ki [4] | Ratio Ki (Homo sapiens [14]) | Ratio Ki (Homo sapiens [15]) | Activity (Mus musculus [17]) | further results
CNC(=O)[C@H]1O[C@@H](n2cnc3c(NCc4cccc(I)c4)nc(Cl)nc32)[C@H](O)[C@@H]1O | – | – | – | – | – | – | – | – | – | – | – | – | – | – | – | Activity (Mus musculus [1]): inactive; Activity (Mus musculus [2]): inactive
CCn1nnc([C@H]2O[C@@H](n3cnc4c(NCc5cccc(F)c5)ncnc43)C(O)C2O)n1 (single isomer, unassigned) | 9.26 | 147 | 3.73 | 74 | 1.2 | 14.4 | 1100 | 12.5 | > 90 | > 90 | 0.32 | 7.7 | 20 | 62 | – | Activity [10]: 86%
CCn1nnc([C@H]2O[C@@H](n3cnc4c(NCc5cccc(I)c5)nc(Cl)nc43)[C@H](O)[C@@H]2O)n1 | 2.53 | – | – | – | – | – | – | – | – | – | – | – | – | – | inactive | logP [18]: 4.06

The remaining compounds from weak to strong by Ki (Adenosine receptor A3 [3]), led by results:

Ki (Adenosine receptor A3 [3]) [nM] | EC50 (Adenosine receptor A1 [5]) [nM] | Ki (Adenosine receptor A1 [6]) [nM] | Ki (Adenosine receptor A2a [7]) [nM] | Ki (Adenosine receptor A3 [8]) [nM] | EC50 (Adenosine receptor A2a [9]) [nM] | EC50 (Adenosine receptor A2b) [nM] | EC50 (Adenosine receptor A3 [11]) [nM] | Efficacy [12] [%] | Efficacy (Adenosine receptor A2a [13]) [%] | Ratio Ki [16] | Structure (SMILES) | Ratio Ki [4] | Ratio Ki (Homo sapiens [14]) | Ratio Ki (Homo sapiens [15]) | Activity (Mus musculus [17]) | further results
484 | – | – | – | – | – | – | – | – | – | – | CCn1nnc([C@H]2O[C@@H](n3cnc4c(NC)ncnc43)[C@H](O)[C@@H]2O)n1 | – | – | – | Dose-dependent effect | Activity (Mus musculus [19]): inactive; inhibition (Mus musculus [20]): Active; Activity (Mus musculus [21]): Active
4.11 | 45.1 | 0.95 | 24.5 | 0.393 | 4.46 | 408 | 2.07 | > 90 | > 90 | 0.4 | CCn1nnc([C@H]2O[C@@H](n3cnc4c(NCc5cccc(Br)c5)ncnc43)C(O)C2O)n1 (single isomer, unassigned) | 10 | 25 | 61 | – | Efficacy [22]: > 90%
